Measured values from ChEMBL document CHEMBL1125392, “Antitumor agents. 124. New 4 beta-substituted aniline derivatives of 6,7-O,O-demethylene-4'-O-demethylpodophyllotoxin and related compounds as potent inhibitors of human DNA topoisomerase II” (J Med Chem, 1992).

Assays:
Nucleic Acid = test: Effect on cellular protein DNA complex formation(%) at 10 uM in comparison with etoposide; format: functional
[1] = molecular target: DNA topoisomerase II (Homo sapiens) (UniProt P11388+Q02880); test: Inhibition of human DNA Topoisomerase II; format: protein assay
Method in brief: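 Human DNA topoisomerase II catalytic inhibition was tested at five concentrations (10, 20, 25, 50 and 100 μM). ID50 was set from the degree of inhibition observed across these concentrations.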

[2] = Concentration required for 50% reduction in KB cell number after 3-day incubation; format: functional, cell-based, Homo sapiens

Row | Structure (SMILES) | ID50 [1] [µM] | IC50 [2] [µM] | Complex formation (Nucleic Acid) [%]
1 | COc1cc([C@@H]2c3cc4c(cc3[C@@H](Nc3ccc(F)cc3)[C@H]3COC(=O)[C@H]23)OCO4)cc(OC)c1O | – | 0.24 | 213
2 | COc1cc([C@@H]2c3cc(O)c(O)cc3[C@@H](Nc3ccc(F)cc3)[C@H]3COC(=O)[C@H]23)cc(OC)c1OC | 50 | > 2 | 11
3 | COc1cc2c(cc1OC)[C@@H](Nc1ccc(F)cc1)[C@H]1COC(=O)[C@@H]1[C@@H]2c1cc(OC)c(O)c(OC)c1 | 50 | 0.78 | 108
4 | CCOC(=O)c1ccc(N[C@@H]2c3cc4c(cc3[C@@H](c3cc(OC)c(O)c(OC)c3)[C@H]3C(=O)OC[C@@H]32)OCO4)cc1 | – | 0.84 | 207
5 | COc1cc([C@@H]2c3cc4c(cc3[C@@H](Nc3ccc([N+](=O)[O-])cc3)[C@H]3COC(=O)[C@H]23)OCO4)cc(OC)c1O | – | 0.49 | 323
6 | COc1cc([C@@H]2c3cc(O)c(O)cc3[C@@H](Nc3ccccc3)[C@H]3COC(=O)[C@H]23)cc(OC)c1O | 25 | > 2.2 | 84
7 | COc1cc([C@@H]2c3cc(O)c(O)cc3[C@@H](Nc3ccc(F)cc3)[C@H]3COC(=O)[C@H]23)cc(OC)c1O | 25 | > 2.1 | 52
8 | COc1cc([C@@H]2c3cc4c(cc3[C@@H](Nc3ccc(C#N)cc3)[C@H]3COC(=O)[C@H]23)OCO4)cc(OC)c1O | – | 0.64 | 211
9 | COc1cc([C@@H]2c3cc4c(cc3[C@@H](O[C@@H]3O[C@@H]5CO[C@@H](C)O[C@H]5[C@H](O)[C@H]3O)[C@H]3COC(=O)[C@H]23)OCO4)cc(OC)c1O [ETOPOSIDE] | – | 0.2 | 100
10 | COc1cc([C@@H]2c3cc(O)c(O)cc3[C@@H](Nc3ccc([N+](=O)[O-])cc3)[C@H]3COC(=O)[C@H]23)cc(OC)c1O | 20 | 1.5 | 99
11 | COc1cc([C@@H]2c3cc(O)c(O)cc3[C@@H](Nc3ccc(C#N)cc3)[C@H]3COC(=O)[C@H]23)cc(OC)c1OC | > 100 | > 2 | 33
12 | COc1cc([C@@H]2c3cc(O)c(O)cc3[C@@H](Nc3ccccc3)[C@H]3COC(=O)[C@H]23)cc(OC)c1OC | 50 | > 2.1 | 9
13 | COc1cc([C@@H]2c3cc(O)c(O)cc3[C@@H](Nc3cccc(O)c3)[C@H]3COC(=O)[C@H]23)cc(OC)c1O | 20 | > 2.1 | 18

Second part, led by results:

Row | ID50 [1] [µM] | IC50 [2] [µM] | Structure (SMILES) | Complex formation (Nucleic Acid) [%]
14 | 100 | 1.3 | COc1cc2c(cc1OC)[C@@H](Nc1ccc([N+](=O)[O-])cc1)[C@H]1COC(=O)[C@@H]1[C@@H]2c1cc(OC)c(O)c(OC)c1 | 75
15 | 50 | > 2 | COc1cc([C@@H]2c3cc(O)c(O)cc3[C@@H](Nc3cccc(O)c3)[C@H]3COC(=O)[C@H]23)cc(OC)c1OC | 4
16 | 100 | < 0.7 | CCOC(=O)c1ccc(N[C@@H]2c3cc(OC)c(OC)cc3[C@@H](c3cc(OC)c(O)c(OC)c3)[C@H]3C(=O)OC[C@@H]32)cc1 | 127
17 | > 100 | 7.6 | COc1cc2c(cc1OC)[C@@H](Nc1ccc(F)cc1)[C@H]1COC(=O)[C@@H]1[C@@H]2c1cc(OC)c(OC)c(OC)c1 | 8
18 | > 100 | 7.3 | COc1cc2c(cc1OC)[C@@H](Nc1ccc([N+](=O)[O-])cc1)[C@H]1COC(=O)[C@@H]1[C@@H]2c1cc(OC)c(OC)c(OC)c1 | 8
19 | > 100 | 5.8 | COc1cc2c(cc1OC)[C@@H](Nc1ccc(C#N)cc1)[C@H]1COC(=O)[C@@H]1[C@@H]2c1cc(OC)c(OC)c(OC)c1 | 12
20 | 20 | 2 | COc1cc([C@@H]2c3cc(O)c(O)cc3[C@@H](Nc3ccc(C#N)cc3)[C@H]3COC(=O)[C@H]23)cc(OC)c1O | 62
21 | > 100 | > 1.9 | COc1cc([C@@H]2c3cc(O)c(O)cc3[C@@H](Nc3ccc([N+](=O)[O-])cc3)[C@H]3COC(=O)[C@H]23)cc(OC)c1OC | 23
22 | > 100 | 5.5 | CCOC(=O)c1ccc(N[C@@H]2c3cc(OC)c(OC)cc3[C@@H](c3cc(OC)c(OC)c(OC)c3)[C@H]3C(=O)OC[C@@H]32)cc1 | 9
23 | 20 | 1.46 | CCOC(=O)c1ccc(N[C@@H]2c3cc(O)c(O)cc3[C@@H](c3cc(OC)c(O)c(OC)c3)[C@H]3C(=O)OC[C@@H]32)cc1 | 138
24 | 50 | < 0.77 | COc1cc2c(cc1OC)[C@@H](Nc1ccc(C#N)cc1)[C@H]1COC(=O)[C@@H]1[C@@H]2c1cc(OC)c(O)c(OC)c1 | 125
25 | 100 | > 1.8 | CCOC(=O)c1ccc(N[C@@H]2c3cc(O)c(O)cc3[C@@H](c3cc(OC)c(OC)c(OC)c3)[C@H]3C(=O)OC[C@@H]32)cc1 | 22
